TRPC6 act: activators of mouse TRPC6 channel | Q61143 | HEK293-TRPC6 membrane potential dye fluorescence; hits give high values | B-score at 10 µM | 0.13% of 310,000 active;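 active = B-score of the integrated fluorescence ratio above library mean plus 3 SD, and starting fluorescence ratio within library mean plus 5 SD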;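 note: higher score means more depolarization so channel activation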
Kir21 block: blocks the mouse Kir2.1 inward-rectifier potassium channel. B-score at 10 µM. 0.85% of 310,000 active. HEK293-Kir2.1, FluxOR thallium flux fluorescence; hits give low values;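 active = fluorescence ratio B-score at or below minus 3 SD of library scores, with starting-brightness B-score within 2 SD, cut at about -4.2 in these data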;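 note: channel flux triggered by added potassium and thallium sulfate stimulus; B-score of peak minus minimum fluorescence over baseline after thallium stimulus; more negative B-score means stronger Kir2.1 block with less thallium influx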
TRPC4 potent: allosterically enhances the mouse TRPC4 cation channel; HEK293 TRPC4beta/mu-opioid, DAMGO EC20, Fluo-4 Ca2+ flux; hits give high values; B-score at 10 µM; 0.42% of 310,000 active;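 active = B-score of calcium response area above 5 SD of library B-scores, with initial fluorescence ratio within 5 SD of library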;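 note: B-score of integrated fluorescence ratio over time as area under calcium response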
Target sequence (Q9QUQ5 whole entry, looked up): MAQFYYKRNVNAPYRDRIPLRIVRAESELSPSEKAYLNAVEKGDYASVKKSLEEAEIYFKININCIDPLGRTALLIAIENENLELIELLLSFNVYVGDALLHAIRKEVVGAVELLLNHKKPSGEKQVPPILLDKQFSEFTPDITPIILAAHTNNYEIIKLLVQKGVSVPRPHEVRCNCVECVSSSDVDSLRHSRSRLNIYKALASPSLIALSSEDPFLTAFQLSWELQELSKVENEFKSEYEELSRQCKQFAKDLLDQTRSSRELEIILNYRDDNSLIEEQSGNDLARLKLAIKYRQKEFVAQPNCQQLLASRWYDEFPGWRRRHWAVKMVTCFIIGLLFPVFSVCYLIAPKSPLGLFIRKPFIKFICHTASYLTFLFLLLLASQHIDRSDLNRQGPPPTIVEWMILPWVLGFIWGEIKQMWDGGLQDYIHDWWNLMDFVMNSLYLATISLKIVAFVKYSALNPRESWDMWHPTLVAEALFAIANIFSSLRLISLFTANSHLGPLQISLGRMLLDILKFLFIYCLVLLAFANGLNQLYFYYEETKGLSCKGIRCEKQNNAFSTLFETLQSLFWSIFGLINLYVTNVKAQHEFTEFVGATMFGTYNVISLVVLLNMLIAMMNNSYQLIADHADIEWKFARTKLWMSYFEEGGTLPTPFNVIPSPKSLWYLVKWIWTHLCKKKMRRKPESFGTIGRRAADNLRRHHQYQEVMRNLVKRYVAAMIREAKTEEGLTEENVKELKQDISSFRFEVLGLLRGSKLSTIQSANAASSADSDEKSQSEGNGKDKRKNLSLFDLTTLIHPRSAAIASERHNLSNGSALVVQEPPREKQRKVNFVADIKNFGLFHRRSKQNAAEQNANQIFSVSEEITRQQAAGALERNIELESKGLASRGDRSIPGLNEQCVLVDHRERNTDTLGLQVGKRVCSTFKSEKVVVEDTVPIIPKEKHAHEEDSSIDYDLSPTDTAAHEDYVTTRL
TRPC4 inh: inhibitors of mouse TRPC4 channel; HEK293 TRPC4beta/mu-opioid, DAMGO-evoked Fluo4 calcium flux; hits give low values; B-score at 10 µM; Q9QUQ5; AID 2247; 0.39% of 300,000 active;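 active = B-score over 3 SD under the library average, no early fluorescence shift, positive overall ratio signal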
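System: stable TRPC4beta/mu-opioid receptor HEK293 cells; Dosing: single-point compound dosing; Measured by: Fluo4 Ca2+ flux fluorescence; Read-out basis: per-well B score of integrated baseline-normalized Fluo4 ratio.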
TRPC4 act: TRPC4 (mouse) channel activation; B-score at 10 µM; Q9QUQ5; HEK293 TRPC4beta/mu-opioid, Fluo4 calcium fluorescence; hits give high values; 0.49% of 310,000 active;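 active = B-score above 5 SD of library B-scores, and initial fluorescence ratio not above library mean plus 5 SD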;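 note: positive B-score marks a calcium rise read as TRPC4 activation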
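Technique: kinetic Fluo4 calcium fluorescence; Test system: TRPC4beta and mu-opioid receptor HEK293 stable cells; Measure: B-scored integrated calcium fluorescence ratio; Benchmarks: low control buffer alone, high control maximal DAMGO; Schedule: 45 min room-temperature Fluo4 loading, 110 s read.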
TRPC6 inh: inhibitors of mouse TRPC6 channel | Q61143 | HEK293-TRPC6, membrane potential dye, ACh-evoked depolarization; hits give low values | B-score at 10 µM | 1.1% of 310,000 active | AID 2553;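 active = B-score under library mean minus 3 SD, initial fluorescence not abnormally high, positive integrated signal ratio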;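 note: B-score derived from integrated fluorescence ratio over the kinetic read; more negative B-score means stronger inhibition of depolarization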
Numbers without * were called inactive; i = inactive. This is a sample that favours compounds with a hit; in the whole collection about 2.9% have one here.

SMILES	TRPC6 act	Kir21 block	TRPC4 potent	TRPC4 inh	TRPC4 act	TRPC6 inh
CCCCCOc1ccc(Br)cc1/C(C)=N/NC1=NCCN1	i	-13.8*	i	i	i	-5.88*
Cc1cccc(CN2CCC(C(=O)Nc3ccc(Oc4cccnc4)cc3)CC2)c1	i	-4.28*	i	i	i	i
COC(=O)c1ccc(C(=O)OC)c(NC(=S)N2CCC(C)CC2)c1	i	-0.68	i	i	i	i
COc1ccc(CNC(C)CCc2ccccc2)cc1 (configuration not stated)	i	-6.33*	i	i	i	i
N#Cc1c(N2CCCCC2)nc(N)c2c(N)nc3c(c12)CC(c1ccccc1)O3 (configuration not stated)	i	-0.3	i	-9*	i	i
COCCN(C(=O)Cn1nnc2ccccc21)C(C(=O)NC1CCCC1)c1cc(OC)ccc1OC (configuration not stated)	24.5*	0.87	i	i	i	i
COc1ccc(C(=O)NCc2nnc(SCC(=O)NCc3ccco3)o2)cc1OC	i	0.23	i	i	i	i
COc1ccc(CN(Cc2ccccn2)C(=O)CN2C(=O)COc3ccccc32)cc1	i	-0.49	i	i	i	i
CC(OC(=O)Cn1cnc2c1c(=O)n(C)c(=O)n2C)C(=O)Nc1ccc(Cl)cc1 (configuration not stated)	i	0.29	i	-8*	i	i
OCCC1CN(Cc2cnc(N3CCOCC3)s2)CCN1C1CCCC1 (configuration not stated)	i	-2.04	i	i	i	i
O=C(NNC(=S)Nc1ccc(Cl)cc1Cl)c1ccc(N2CCOCC2)c([N+](=O)[O-])c1	i	0	i	i	i	i
COc1ccc(OC)c(NC(=O)COC(=O)Cc2ccc(Br)cc2)c1	i	0.67	i	i	i	i
Clc1ccc(C[n+]2cc(-c3ccccc3)n3c2CCC3)cc1Cl	i	0.2	i	-6*	i	i
O/N=C/Cc1[nH]c2ccccc2c1-c1ccccc1	i	0.34	i	-5*	i	i
CCOc1cccc2sc(N(CCN(C)C)C(=O)/C=C/c3cccs3)nc12	i	1.03	i	i	i	i
CCC1CCC2(CC1)NC(=O)N(CC(=O)c1c(C)[nH]c3ccccc13)C2=O (configuration not stated)	i	0.58	i	i	i	i
O=c1c(C(c2ccccc2)c2c(O)nc3n(c2=O)CCS3)c(O)nc2n1CCS2	i	0.74	i	i	i	i
CCCCCCCNC(=O)COc1ccc2c(c1)C(=O)CC(C)(C)O2	i	-1.29	i	-5*	i	i
O=C(c1ccc(OC2CCN(CCCc3ccccc3)CC2)cc1)N1CCCC1	i	-5.9*	i	i	i	i
CSC1=NC2(CCCCC2)C2=C(CCCC2)N1	i	-1.26	i	-6*	i	i
CCCc1cnc(N2CCN(C(=O)c3ccccc3)CC2)nc1	i	-1	i	i	i	i
CC(=O)c1ccc(N2CCN(CC(O)COC(c3ccccc3)c3ccccc3C)CC2)cc1 (configuration not stated)	i	0.33	12*	i	i	i
Cc1ccc(-n2nc(C)c(/C=N/n3c(C)n[nH]c3=S)c2Cl)cc1	i	-0.06	i	i	i	i
Cc1[nH]c(=O)[nH]c(=O)c1NS(=O)(=O)c1ccccc1	i	0.44	i	i	i	i
O=C(/C=C/c1cccnc1)c1ccc(F)c(F)c1	i	-5.35*	i	i	i	i
SMILES	TRPC6 act	Kir21 block	TRPC4 potent	TRPC4 inh	TRPC4 act	TRPC6 inh
CCCCC(c1nnnn1CC1CCCO1)N1CCN(c2nc3ccccc3s2)CC1 (configuration not stated)	i	-0.21	i	i	88*	i
O/N=C/c1cn(-c2ccccc2)nc1-c1ccc2c(c1)OCCO2	i	-0.39	24*	i	i	i
CN(C)CCCN1c2ccccc2CCc2ccc(Cl)cc21	i	-6.21*	i	i	i	i
CSc1ncccc1C(=O)NC1CCCc2c1cnn2-c1ccc(C)c(C)c1 (configuration not stated)	i	-0.25	i	i	i	i
COc1ccc(/C=N/Nc2nc3ccccc3s2)cc1O	i	-3.64	16*	i	i	i
CCOC(=O)C1CCCN(C(c2ccccn2)c2c(C)[nH]c3ccccc23)C1 (configuration not stated)	i	2.25	i	i	148*	i
Cc1cc(C)n(CC(=O)O)c(=O)c1[N+](=O)[O-]	i	0.09	i	i	i	i
Cc1onc(-c2ccccc2)c1CNC(=O)C1COc2ccccc2O1 (configuration not stated)	i	-5.43*	i	i	i	i
Cc1ccc(CS(=O)(=O)CCC(=O)NCCC2=CCCCC2)cc1	i	-0.24	17*	i	i	i
CN1CCN(Cc2cc(=O)oc3cc4c(cc23)CCC4)CC1	i	-1.88	i	i	i	i
O=C(O)CCC(=O)NNc1ccccc1[N+](=O)[O-]	i	0.66	i	i	i	i
O=C(N/N=C/c1ccccc1)c1ccc(OCc2ccccc2)cc1	i	1.43	i	i	i	i
COC(=O)C1(C)NC(c2ccc(O)cc2)C2C(=O)N(c3ccccc3)C(=O)C21 (configuration not stated)	i	-1.33	i	i	i	i
CCOC(=O)c1c[nH]c2c3c(ccc2c1=O)CCCC3	i	-0.05	i	i	i	i
